Laboratory results as given in ChEMBL document CHEMBL1671728, “Short cationic antimicrobial peptides interact with ATP” (2010).
Values after ≈ are worked out from the molar mass of the structure shown. Active and inactive are the calls of the source. No cut-off for these calls is given here. Square brackets hold non-standard residues; d marks the D form. Peptide text beside a SMILES is read from it. Orn = NCCC[C@H](N)C(=O)O

Legend:
Pseudomonas aeruginosa = test: Antimicrobial activity against Pseudomonas aeruginosa PAO1 H103; assay type: functional
[1] = target: Luciferin 4-monooxygenase (Photinus pyralis) (UniProt P08659); test: Inhibition of Photinus pyralis fire fly luciferase assessed as reduction in light production at 10 times MIC for Pseudomonas aeruginosa PAO1 H103 by ATP bioluminescence assay
Procedure, shortened: (§1)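 Firefly luciferase kit mix (luciferin, MgSO4, DTT, EDTA, BSA, tricine) was combined with peptide at 1, 3 or 10× MIC against P. aeruginosa PAO1 H103. ATP (200 µM) was added to start the reaction and luminescence was read, with an ATP standard curve. Activity was scored by the lowest MIC multiple giving ≥75% loss of light.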

[2] = Inhibition of DnaK assessed as reduction in ATP turnover at MIC for Pseudomonas aeruginosa PAO1 H103 by ATPase assay
Procedure, shortened: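 DnaK ATPase run in 20 mM HEPES pH 8, 10 mM Mg acetate, 100 mM NaCl with 200 µM [α-32P]ATP (~8 Ci/mmol) and peptide at 1× MIC (control without peptide), 37°C for 15 min. Stopped with EDTA/SDS and imaged by phosphorimager. Turnover was taken as the ADP fraction of total spots, corrected for no-protein background, mean of two independent assays.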

[3] = Inhibition of DNA polymerase assessed as reduction in PCR products at MIC for Pseudomonas aeruginosa PAO1 H103 by qPCR
[4] = target: Luciferin 4-monooxygenase (Photinus pyralis) (UniProt P08659); test: Inhibition of Photinus pyralis fire fly luciferase assessed as reduction in light production at 1 times MIC for Pseudomonas aeruginosa PAO1 H103 by ATP bioluminescence assay; procedure, shortened: as §1
[5] = Inhibition of DNA polymerase assessed as reduction in PCR products at 3 times MIC for Pseudomonas aeruginosa PAO1 H103 by qPCR
[6] = target: Luciferin 4-monooxygenase (Photinus pyralis) (UniProt P08659); test: Inhibition of Photinus pyralis fire fly luciferase assessed as reduction in light production at 3 times MIC for Pseudomonas aeruginosa PAO1 H103 by ATP bioluminescence assay
Procedure, shortened: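 Commercial ATP bioluminescence kit with lyophilized firefly luciferase, luciferin, MgSO4, DTT, EDTA, BSA and tricine buffer. An ATP standard curve was run. Peptide was premixed with the kit solution, and ATP (200 µM) was added to start the reaction. Luminescence was read. Peptides were tested at 1×, 3× and 10× their MIC against P. aeruginosa PAO1 H103. Scoring was ≥75% loss of light at 3× MIC.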

Chain of Luciferin 4-monooxygenase (Photinus pyralis) (P08659 whole entry): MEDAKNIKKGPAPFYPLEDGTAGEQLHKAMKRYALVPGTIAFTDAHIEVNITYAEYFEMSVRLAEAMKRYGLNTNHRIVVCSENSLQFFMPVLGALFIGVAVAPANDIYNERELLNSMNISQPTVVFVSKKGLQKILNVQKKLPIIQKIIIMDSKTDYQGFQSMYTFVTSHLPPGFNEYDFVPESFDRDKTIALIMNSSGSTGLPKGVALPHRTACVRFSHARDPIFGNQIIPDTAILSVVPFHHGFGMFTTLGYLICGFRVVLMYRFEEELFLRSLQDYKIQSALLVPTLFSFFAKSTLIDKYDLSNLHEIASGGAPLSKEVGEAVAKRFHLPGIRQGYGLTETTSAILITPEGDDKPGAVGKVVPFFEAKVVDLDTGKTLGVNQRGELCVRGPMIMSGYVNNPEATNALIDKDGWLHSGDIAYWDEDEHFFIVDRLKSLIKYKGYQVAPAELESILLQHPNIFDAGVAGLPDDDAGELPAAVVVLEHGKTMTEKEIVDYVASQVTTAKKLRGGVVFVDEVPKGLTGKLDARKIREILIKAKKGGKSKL

## H-VRLRIRVAVIRA-NH2
Pseudomonas aeruginosa
  MIC: 10 µg/mL
[1]
  inhibition: > 75%

## CC[C@H](C)[C@H](NC(=O)[C@H](CC(C)C)NC(=O)[C@H](C)NC(=O)[C@@H]1CCCN1C(=O)[C@H](CC(C)C)NC(=O)CNC(=O)[C@@H](NC(=O)[C@@H](NC(=O)[C@H](CC(C)C)NC(=O)[C@@H](NC(=O)[C@H](CCCCN)NC(=O)[C@H](CCCCN)NC(=O)[C@@H](NC(=O)[C@H](C)NC(=O)[C@@H](NC(=O)[C@@H](NC(=O)[C@H](CC(C)C)NC(=O)[C@H](CCCCN)NC(=O)[C@H](CCCCN)NC(=O)[C@@H](NC(=O)[C@H](Cc1ccccc1)NC(=O)[C@H](CO)NC(=O)[C@H](CCCCN)NC(=O)[C@H](Cc1c[nH]c2ccccc12)NC(=O)[C@@H](N)CCCCN)[C@@H](C)CC)[C@@H](C)O)[C@@H](C)O)C(C)C)C(C)C)[C@@H](C)O)[C@@H](C)O)C(=O)N[C@@H](CO)C(=O)O
Pseudomonas aeruginosa
  MIC: 2 µg/mL (≈ 0.696 µM)
[1]
  inhibition: inactive
[2]
  inhibition: inactive
[3]
  inhibition: inactive

## H-RLWRIVVIRVAR-NH2
Pseudomonas aeruginosa
  MIC: 8 µg/mL
[4]
  inhibition: 75%
[2]
  inhibition: Active
[5]
  inhibition: Active

## CC[C@H](C)[C@H](NC(=O)CNC(=O)[C@@H](NC(=O)[C@H](CCCCN)NC(=O)[C@H](CCCCN)NC(=O)[C@H](Cc1ccccc1)NC(=O)[C@H](CC(C)C)NC(=O)[C@H](CCCCN)NC(=O)[C@H](Cc1c[nH]c2ccccc12)NC(=O)[C@@H](N)CCCCN)[C@@H](C)CC)C(=O)NCC(=O)N[C@@H](C)C(=O)N[C@H](C(=O)N[C@@H](CC(C)C)C(=O)N[C@@H](CCCCN)C(=O)N[C@H](C(=O)N[C@@H](CC(C)C)C(=O)N[C@H](C(=O)N[C@H](C(=O)NCC(=O)N[C@@H](CC(C)C)C(=O)N1CCC[C@H]1C(=O)N[C@@H](C)C(=O)N[C@@H](CC(C)C)C(=O)N[C@H](C(=O)N[C@@H](CO)C(=O)O)[C@@H](C)CC)[C@@H](C)O)[C@@H](C)O)C(C)C)C(C)C
Pseudomonas aeruginosa
  MIC: 2 µg/mL (≈ 0.715 µM)
[1]
  inhibition: inactive

## POLYMYXIN B
Pseudomonas aeruginosa
  MIC: 0.5 µg/mL
[2]
  inhibition: inactive
[3]
  inhibition: inactive

## H-RLARIVPIRVAR-NH2
Pseudomonas aeruginosa
  MIC: > 250 µg/mL
[1]
  inhibition: inactive

## H-RLARIVVIRVAR-NH2
Pseudomonas aeruginosa
  MIC: 50 µg/mL
[6]
  inhibition: > 75%
[2]
  inhibition: Active
[3]
  inhibition: Active

## CC(C)C[C@@H]1NC(=O)[C@H](CCCN)NC(=O)[C@H](C(C)C)NC(=O)[C@@H]2CCCN2C(=O)[C@@H](Cc2ccccc2)NC(=O)[C@H](CC(C)C)NC(=O)[C@H](CCCN)NC(=O)[C@H](C(C)C)NC(=O)[C@@H]2CCCN2C(=O)[C@@H](Cc2ccccc2)NC1=O [GRAMICIDIN S] (cyclo(L[dF]PV[Orn]L[dF]PV[Orn]))
Pseudomonas aeruginosa
  MIC: 0.2 µg/mL (≈ 0.175 µM)
[1]
  inhibition: inactive
[3]
  inhibition: inactive

## H-KWKSFLRTLKSPAKTVFHTALKAISS-OH
Pseudomonas aeruginosa
  MIC: 16 µg/mL
[1]
  inhibition: inactive

## H-RAVAVIIRLRRV-NH2
Pseudomonas aeruginosa
  MIC: 33 µg/mL
[6]
  inhibition: > 75%

## H-KWKSFLKTFKSAVKTVLHTALKAISS-OH
Pseudomonas aeruginosa
  MIC: 2 µg/mL
[1]
  inhibition: inactive
[2]
  inhibition: inactive
[3]
  inhibition: inactive

## GENTAMICIN
Pseudomonas aeruginosa
  MIC: 25 µg/mL
[1]
  inhibition: inactive

## H-KWKSFIKKLTSAAKKVVTTAKPLISS-OH
Pseudomonas aeruginosa
  MIC: 2 µg/mL
[1]
  inhibition: inactive

## CC(C)[C@H](NC(=O)[C@H](CCCNC(=N)N)NC(=O)[C@H](Cc1ccccc1)NC(=O)[C@H](CS)NC(=O)[C@H](Cc1c[nH]c2ccccc12)NC(=O)[C@H](CCCNC(=N)N)NC(=O)[C@@H](N)CCCNC(=N)N)C(=O)N[C@@H](CS)C(=O)N[C@@H](Cc1ccc(O)cc1)C(=O)N[C@@H](CCCNC(=N)N)C(=O)NCC(=O)N[C@@H](Cc1ccccc1)C(=O)N[C@@H](CS)C(=O)N[C@@H](Cc1ccc(O)cc1)C(=O)N[C@@H](CCCNC(=N)N)C(=O)N[C@@H](CCCCN)C(=O)N[C@@H](CS)C(=O)N[C@@H](CCCNC(=N)N)C(N)=O [POLYPHEMUSIN I] (H-RRWCFRVCYRGFCYRKCR-NH2)
Pseudomonas aeruginosa
  MIC: 2 µg/mL (≈ 0.814 µM)
[1]
  inhibition: > 75%

## H-RRWKIVVIRWRR-NH2
Pseudomonas aeruginosa
  MIC: 2 µg/mL
[4]
  inhibition: 75%
[2]
  inhibition: Active
[3]
  inhibition: Active

## H-KWKSFLRTFKSPVRTVFHTALKPISS-OH
Pseudomonas aeruginosa
  MIC: 16 µg/mL
[1]
  inhibition: inactive

## H-RRAAVVLIVIRR-NH2
Pseudomonas aeruginosa
  MIC: 7 µg/mL
[6]
  inhibition: > 75%

## H-RRWRIVVIRVRR-NH2
Pseudomonas aeruginosa
  MIC: 2 µg/mL
[4]
  inhibition: 75%
